High-throughput results as filed in PubChem.
Most compounds without a hit are left out; they make up all but 4.1% or so of the library.
hERG rescue: shields human hERG channel from block by proarrhythmic agents. CHO-hERG, FluxOR thallium flux, dofetilide IC70 present. 0.51% of 310,000 active. activation (rescue from dofetilide block), less the hit threshold, % at 10 µM;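 active means activation above the mean of controls blocked by dofetilide plus 5 SD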;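 further: thallium influx through hERG after potassium depolarization seen as dye fluorescence rise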
KCNQ1 pot: potentiators or activators of human KCNQ1 potassium channel; P51787; CHO-K1 KCNQ1, thallium flux FluxOR fluorescence; hits give high values; B-score at 10 µM; 0.35% of 310,000 active;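 active means fluorescence ratio B-score, a plate-corrected score, at least three library SD, with initial intensity B-score within 5 SD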
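Test system: CHO-K1 cells stably expressing KCNQ1 / Medium: assay buffer / Also added: depolarizing K+/Tl+ stimulus, K2SO4 and Tl2SO4 each 12.5 mM in 5x stock / Incubation: 90 min dye loading and 20 min compound exposure, both at room temperature / Signal: thallium influx via FluxOR fluorescence, kinetic imaging / Evaluation: B score of baseline-normalized fluorescence ratio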
KCNK9 inh: inhibitors of human KCNK9 two-pore domain potassium channel | HEK293 KCNK9, FluxOR thallium flux fluorescence; hits give low values | B-score at 10 µM | AID 488922 | 1.2% of 310,000 active | Q9NPC2;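 active means ratio B-score over 3 SD below the library mean, with starting fluorescence within 5 SD of its mean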;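 further: negative B-score means less thallium flux so channel inhibition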
KCNK3 inh: human KCNK3 channel inhibition, primary screen | O14649 | CHO-KCNK3 thallium flux, FluxOR fluorescence; hits give low values | B-score at 10 µM | 0.84% of 340,000 active | AID 602410;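 active means B-score under library mean minus 4 SD, starting fluorescence ratio at most library mean plus 5 SD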;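 further: more negative B-score means stronger inhibition of thallium flux through KCNK3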
KCNQ1 block: inhibitors of human KCNQ1 potassium channel; P51787; CHO-K1 KCNQ1, FluxOR thallium flux fluorescence; hits give high values; B-score at 10 µM; 1.3% of 310,000 active; AID 2642;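 active means compounds whose thallium flux B-score, printed positive for inhibition, exceeds three library SD while starting fluorescence stays within three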;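 further: channel opened by potassium depolarization with thallium stimulus after 20 min compound exposure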
Cl transport mod: KCC2 (human) Cl- transport modulation; Q9H2X9; KCC2 cells, thallium flux FluoZin-2 fluorescence; B-score of Tl+ flux slope (higher = more flux/activation; lower = inhibition) at 10 µM; 2.2% of 190,000 active;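 active means thallium flux slope and its plate-corrected score both differing from the plate sample mean at a set confidence after two filtering rounds, in either direction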;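 further: slope of fluorescence scaled to starting intensity during 10 to 20 s after thallium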
Starred values were filed as active, the others as inactive; i = inactive; / = no result shown.

SMILES | hERG rescue | KCNQ1 pot | KCNK9 inh | KCNK3 inh | KCNQ1 block | Cl transport mod
O=C(O)c1ccc(Cl)cc1Nc1nc2cc(Cl)ccc2o1 | 5.6* | i | i | i | i | /
O=S1(=O)CCN(Cc2csc(-c3cccs3)n2)CC1 | -9.2 | i | i | i | i | 0.346
COc1ccc(C(C(=O)NC(C)(C)C)N(C(=O)CCC(=O)Nc2ccccn2)C2CCCCC2)cc1 (centres undefined) | -4.7 | i | i | i | i | /
O=C1NC(c2ccccc2)=NC1(NS(=O)(=O)c1ccccc1)C(F)(F)F (centres undefined) | -2.6 | i | i | i | i | /
FC(F)(F)c1cccc(Cc2noc(CN3CCCC(CN4CCCC4)C3)n2)c1 (centres undefined) | -22.7 | i | i | i | i | /
OC(CNCCc1ccc(Cl)cc1)COc1cc(Cl)ccc1Cl (centres undefined) | -17.0 | i | i | i | 9* | /
O=C(c1ccc(F)cc1)N1CCN(Cc2ccccc2)CC1 | -7.2 | i | i | i | i | /
CCCCn1c(NC(=O)c2ccco2)c(S(=O)(=O)c2ccc(C)cc2)c2nc3ccccc3nc21 | -5.7 | i | i | i | i | -0.971
CCCn1nnc(NC(=O)C(c2ccccc2)c2ccccc2)n1 | 6.6* | i | i | i | i | -0.00393
Cc1cc(C)c(S(=O)(=O)c2ccccc2)c(OC(=O)c2c(Cl)cccc2Cl)n1 | -6.9 | i | -7.16* | i | i | -1.23
O=C(Nc1ccc(Cl)c([N+](=O)[O-])c1)Nc1nc2ccccc2s1 | -8.8 | i | i | / | 9* | /
Oc1cc(NCc2cccnc2)ccc1-c1nc2ccccc2o1 | -8.6 | i | i | i | i | 0.0125
CCCC(=O)Nc1ccc(Cl)c(NC(=O)C(C)(C)C)c1 | -5.2 | i | i | i | i | 0.235
O=C(COC(=O)c1ccccc1)NCc1ccco1 | -2.6 | i | i | i | i | /
O=C(O)c1ccccc1N/N=C/C1=C(N2CCOCC2)C(=C\c2ccccc2)/CC1 | -22.5 | i | i | i | 9* | -1.37
O=C(NN1C(=O)/C(=C/c2ccc(O)cc2)SC1=S)c1cccc(O)c1 | -11.8 | i | -9.14* | i | 8* | /
Cc1nnc(NC(=O)c2sc3nc(-c4cccs4)cc(C(F)(F)F)c3c2N)s1 | -18.6 | i | i | i | 6* | -0.741
CN(c1ccccc1)S(=O)(=O)c1cccc(C(=O)OCC(=O)NCc2ccco2)c1 | 10.9* | i | i | i | i | -1.31
C/C(=N\NC(=O)c1ccccc1OCCOc1ccccc1)c1ccccc1F | / | / | / | -10.5* | / | /
Cc1ccc(N2CC(C(=O)OCc3ccccc3)CC2=O)cc1 (centres undefined) | -4.8 | i | i | i | i | -4.26*
CC(CCC(=O)O)C1CC[C@@]2(C)C3C(=O)CC4C(C)(C)C(O)CC[C@]4(C)C3C(=O)C[C@]12C (some centres undefined) | -7.4 | i | i | i | i | 1.01
CCOC(=O)Cc1csc(NC(=O)CSc2ncnc3c2cnn3-c2ccccc2Cl)n1 | -21.8 | i | i | i | i | -2.8
CC(=O)NC(Cc1ccccc1)Cc1ccccc1 | -2.9 | i | i | i | i | /
COc1cccc(-c2cc(C(=O)Nc3ccc([N+](=O)[O-])cn3)c3ccccc3n2)c1 | -19.3 | i | -7.79* | i | i | 1.25
COc1cccc(C(=O)CC(=O)C(=O)Nc2ccc(C)cc2Cl)c1 | 30.6* | i | i | i | i | /
SMILES | hERG rescue | KCNQ1 pot | KCNK9 inh | KCNK3 inh | KCNQ1 block | Cl transport mod
CCn1c2c(c(=N)c3c1CCC3)CCCC2 | -3.5 | i | i | i | i | -0.243
CCC(C)C(NC(=O)c1ccccc1NC(=O)c1ccco1)C(=O)NNC(=O)c1ccncc1 (centres undefined) | -8.4 | i | i | i | i | -0.968
CCOc1ccc(C(C(=O)NCC2CCCO2)N(CCc2cccc(C)c2)C(=O)c2snc(C(N)=O)c2N)cc1 (centres undefined) | -15.0 | i | i | i | i | /
O=C(NCC1CCCO1)c1cc(C(=O)C2CC2)c[nH]1 (centres undefined) | -17.4 | i | i | i | i | /
O=C(O)/C=C/C(=O)Nc1ccc(N2CCOCC2)nc1N1CCOCC1 | -1.9 | i | i | i | i | -0.143
CC(C)(C)C(=O)NCCCc1nc2ccccc2n1CCCOc1ccc(Cl)cc1 | -9.5 | i | -7.32* | i | i | -1.73
C=CC[n+]1c(C)csc1Nc1ccc(C(=O)O)cc1 | -6.7 | i | i | i | i | 0.67
CCCCOC(=O)c1ccc(NC(=S)NC(=O)c2c(Cl)cnn2CC)cc1 | -0.4 | 75* | i | i | i | 23.5*
C=CCn1c(=S)[nH]c2nc3c(cc2c1=O)CCCC3 | 5.9* | 9* | i | i | i | 126*
O=C(Nc1ccccc1N1CCN(C(=O)c2ccc(Cl)cc2)CC1)c1ccc([N+](=O)[O-])o1 | -14.7 | i | i | -11* | i | /
O=C(CCC1CCCCC1)Nc1cc(Cl)ccc1N1CCOCC1 | / | / | / | -9.02* | / | /
O=C(NCc1ccc(N2CCCC2=O)cc1)c1cnccn1 | -18.8 | i | i | i | i | 1.14
CCCS(=O)(=O)N1CCC(C(=O)NCCN2CCC(Cc3ccccc3)CC2)CC1 | 2.2 | i | i | i | i | -0.0222
O=C(NCC1CC1(Cl)Cl)Nc1ccc(Cl)c(Cl)c1 (centres undefined) | -14.7 | i | -8.42* | i | i | /
COc1ccc(CCNc2ncnc3[nH]ncc23)cc1OC | -14.3 | i | i | i | i | /
Cc1sc2nc(C(C)C)nc(SCC(=O)NCc3ccco3)c2c1C | 8.7* | 12* | i | i | i | 33.3*
CC1=NN(c2ccccc2)C(=O)/C1=C\c1c(C)[nH]n(-c2ccccc2)c1=O | -9.8 | i | i | i | i | 0.575
Cn1c(SCc2nc(-c3ccc(Cl)cc3)no2)nnc1-c1ccccc1 | -10.3 | i | i | i | i | -3.28
Cc1cc(N2CCN(c3ccccc3Cl)CC2)n2cc(-c3ccccc3)nc2n1 | -18.3 | i | -12.3* | i | i | -0.418
O=C(NCc1ccc2c(c1)OCO2)c1cccc(F)c1 | -5.5 | i | i | i | i | 2.25e-05
CN(C)S(=O)(=O)c1cccc(NC(=O)C(c2ccccc2)c2ccccc2)c1 | -8.2 | i | i | i | i | /
